Source: PubChem (several laboratories)
Ins promoter up – MIN6 insulin promoter up-regulation | MIN6 insulin promoter-GFP reporter, high-content imaging; hits give high values | z-score at 5 µM | actives 0.3% (n = 190,000) | AID 1625;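 active = z-score above 3 at 5 µM with at least 500 cells counted in the well; inconclusive = wells under 500 cells, flagged as cytotoxic or low count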
SDO1 yeast rescue – compounds rescuing growth of sdo1-depleted yeast, bone marrow failure model; S. cerevisiae sdo1-depleted JHY4D growth rescue, OD600 30 h; hits give high values; pdr5 snq2 efflux-pump mutant strain; z-score at 10 µM; actives 0.21% (n = 140,000);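 active = z-score above 3 at both the 24 hr and the 30 hr optical density reads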
Autophagy mod – autophagy modulation, high-content screen; MEF GFP-LC3 puncta imaging; test concentration mostly 10 µM; calls only at 10 µM (by protocol); actives 0.98% (n = 190,000); AID 463193;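 active = percentage of spot-positive cells more than 3 SD above its plate mean, without a fluorescence outlier flag or 80% toxicity; inconclusive = no clear call, values can overlap the other calls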
ABCG2 block – human ABCG2 inhibition, ABCB1 as counter-screen; Q9UNQ0; IgMXP3 cells, JC-1 efflux, flow cytometry; inhibition, % at 6.6 µM; actives 0.1% (n = 190,000); AID 1325;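 active = inhibition above 80%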
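Read-out basis: Efflux inhibition in percent versus controls | Test system: ABCG2 IgMXP3 and barcoded ABCB1 CCRF-Adr cell mix | Quantity: 3 million cells/mL in well | Schedule: 10 min at 25 °C | Control set: Nicardipine as high control, DMSO as low control | Reagent: JC-1 as fluorescent efflux pump substrate | Signal: Flow cytometry of retained JC-1 fluorescence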
ROMK primary – modulates human ROMK potassium channel activity; P48048; Tet-inducible ROMK, thallium flux fluorescence; actives lie on both sides; B-score at 10 µM; actives 2% (n = 130,000); AID 1918;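 active = signal ratio slope over the read window, or its plate-corrected B-score, at least 3 SD from the plate mean, either direction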;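 also: B-score of the F/F0 ratio slope over 7 to 12 s after thallium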
ABCB1 block – human ABCB1 inhibition, ABCG2 as counter-screen | P08183 | CCRF-Adr cells, JC-1 efflux, flow cytometry | inhibition, % at 6.6 µM | actives 0.067% (n = 190,000); in the data active = inhibition above about 40%;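 also: higher value means more JC-1 retained so stronger ABCB1 efflux block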
Target sequence (P08183 whole entry, looked up): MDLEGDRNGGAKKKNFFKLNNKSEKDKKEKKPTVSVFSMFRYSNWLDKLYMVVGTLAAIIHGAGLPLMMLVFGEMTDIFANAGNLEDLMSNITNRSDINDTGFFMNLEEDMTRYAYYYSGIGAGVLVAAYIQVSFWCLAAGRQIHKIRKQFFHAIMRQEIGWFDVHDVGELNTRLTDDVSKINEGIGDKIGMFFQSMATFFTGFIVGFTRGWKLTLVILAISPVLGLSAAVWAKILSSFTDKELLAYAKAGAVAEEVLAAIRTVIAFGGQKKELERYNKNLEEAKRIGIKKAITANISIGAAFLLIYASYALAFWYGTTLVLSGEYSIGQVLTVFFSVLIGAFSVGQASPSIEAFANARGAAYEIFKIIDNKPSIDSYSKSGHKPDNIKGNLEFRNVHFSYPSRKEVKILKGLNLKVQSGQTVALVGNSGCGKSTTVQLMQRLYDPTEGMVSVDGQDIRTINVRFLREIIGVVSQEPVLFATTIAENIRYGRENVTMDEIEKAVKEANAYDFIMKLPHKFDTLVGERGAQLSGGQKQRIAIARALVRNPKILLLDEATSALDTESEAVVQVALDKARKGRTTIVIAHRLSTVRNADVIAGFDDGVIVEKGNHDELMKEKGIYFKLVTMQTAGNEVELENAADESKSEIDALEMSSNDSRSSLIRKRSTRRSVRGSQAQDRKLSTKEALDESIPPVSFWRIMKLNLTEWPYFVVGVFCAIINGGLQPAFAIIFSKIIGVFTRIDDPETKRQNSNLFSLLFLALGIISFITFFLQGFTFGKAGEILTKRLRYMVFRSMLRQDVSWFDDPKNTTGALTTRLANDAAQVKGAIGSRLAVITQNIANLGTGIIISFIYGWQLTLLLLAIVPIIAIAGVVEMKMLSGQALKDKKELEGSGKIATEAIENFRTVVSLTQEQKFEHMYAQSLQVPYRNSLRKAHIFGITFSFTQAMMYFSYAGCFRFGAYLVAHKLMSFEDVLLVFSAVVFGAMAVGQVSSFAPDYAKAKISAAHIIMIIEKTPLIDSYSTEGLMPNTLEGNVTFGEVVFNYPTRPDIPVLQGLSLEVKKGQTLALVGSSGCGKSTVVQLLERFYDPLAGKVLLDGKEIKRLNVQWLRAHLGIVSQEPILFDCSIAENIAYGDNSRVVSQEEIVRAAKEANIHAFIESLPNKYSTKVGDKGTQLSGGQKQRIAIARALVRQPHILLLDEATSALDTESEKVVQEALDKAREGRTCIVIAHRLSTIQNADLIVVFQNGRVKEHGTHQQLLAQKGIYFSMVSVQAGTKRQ
Large screens that a line does not name were inactive. Shown are actives, neighbours in structure and some others; about 2.3% of the full set was active somewhere.

C=CCSc1nnc(NC(=O)c2cccc(S(=O)(=O)N3CCOCC3)c2)s1	Ins promoter up 3.2 (no result: ROMK primary)
Cc1cc(N2CCN(S(=O)(=O)c3ccc4ccccc4c3)CC2)n2ncnc2n1	Autophagy mod active (no result: SDO1 yeast rescue)
COc1ccccc1NC(=O)/C(C#N)=C/C=C/c1ccco1	Autophagy mod active (no result: Ins promoter up)
Cc1nc2c3cc(Cl)ccc3n(CCN3CCCCC3)c2s1	Autophagy mod active
CCCN1C(=O)/C(=C/c2ccc(C)s2)NC1=S	ROMK primary 5.5 (no result: Ins promoter up)
CC1(OC(=O)CCc2ccccc2)C(=O)C=C2C=C(c3ccc(C#N)cc3)N(CCc3c[nH]c4ccccc34)C=C2C1=O (stereo not drawn)	none (no result: SDO1 yeast rescue, Autophagy mod, ABCG2 block, ROMK primary, ABCB1 block)
Cc1ccc(S(=O)(=O)Nc2ccc(=O)n(Cc3ccc(Cl)c(Cl)c3)c2)cc1	Ins promoter up 3.3 (no result: ROMK primary)
Cc1cccc2cc(C#N)c(SCCN3CCCCC3)nc12	Autophagy mod active (no result: Ins promoter up, SDO1 yeast rescue, ABCG2 block, ABCB1 block)
CCc1ccc(CN(C)C(=O)CCc2nnc(CCc3cccc(OC)c3)o2)nc1	none (no result: Ins promoter up, SDO1 yeast rescue)
CCOCCCNC(=O)C(NC(=O)c1ccc2c(c1)OCO2)c1ccccc1 (stereo not drawn)	Autophagy mod active (no result: SDO1 yeast rescue)
CCOc1ccc(Oc2ccc(-c3nnc(-c4ccccc4)o3)cc2[N+](=O)[O-])cc1	Autophagy mod active
CCN(CC)S(=O)(=O)c1ccc(Cl)c(NC(=O)COC(=O)c2c(C)noc2C)c1	none (no result: ROMK primary)
CC(=O)Nc1nc(SCC(=O)NCc2ccc(F)cc2)[nH]c(=O)c1NC(=O)c1cccs1	Autophagy mod active (no result: SDO1 yeast rescue)
CC(C)(C)NC(=O)C(Cc1ccccc1)NS(=O)(=O)c1cccc2nsnc12 (stereo not drawn)	Autophagy mod active (no result: ROMK primary)
COc1ccccc1N(Cc1ccccc1)S(=O)(=O)c1cccc(C(=O)Nc2ccc(C(C)=O)cc2)c1	none
COc1ccc2nc(SCC(=O)N3CC(=O)Nc4ccccc43)c(C#N)cc2c1	none
CCn1c(SCc2nc3ccccc3[nH]2)nnc1-c1cccs1	Autophagy mod active
Cc1nnc(NC(=O)CSc2nnc(Cc3cccn3C)n2CCc2ccccc2)s1	none (no result: ROMK primary)
O=C(N/N=C/c1ccccc1Br)C1CC1	none (no result: SDO1 yeast rescue)
O=[N+]([O-])c1cc(-c2nnc(-c3ccccc3)o2)ccc1Oc1ccc(Cl)cc1	none (no result: ROMK primary)
CC/C(=N/Nc1ccc(Cl)cc1)c1cnnc(SC)n1	none
CCc1ccc(/C(C)=N\Nc2ccc([N+](=O)[O-])cc2)cc1	Autophagy mod active (no result: ROMK primary)
N#Cc1nc(-c2ccc(OCc3ccccc3)cc2)oc1NCc1cccnc1	none
CSc1nc2[nH]c3c(c2c2nncn12)CC(C)(C)OC3	none
OCC1(CCOc2ccccc2)CCN(Cc2nc3ccc(F)cc3[nH]2)CC1	none (no result: Ins promoter up, SDO1 yeast rescue)
CCN(CC)CCNC(=S)Nc1ccc(F)cc1	Autophagy mod active (no result: SDO1 yeast rescue)
Cc1ccccc1N(CC(=O)N/N=C/c1cc(C)n(-c2ccccc2C)c1C)S(C)(=O)=O	ROMK primary 8.5
CCOc1ccc(-n2cc(C(=O)Nc3cccc(OC)c3)c3cc(OC)c(OC)cc3c2=O)cc1	none (no result: ROMK primary)
CCCCOC(=O)c1ccc(NC(=O)C(=O)NCc2ccco2)cc1	none (no result: SDO1 yeast rescue)
Cc1ccc(S(=O)(=O)c2cccc(S(=O)(=O)N3CCCC3)c2)cc1S(=O)(=O)N1CCCC1	Ins promoter up 3 (no result: ROMK primary)
COc1ccc(NC(=O)Nc2ccc(F)cc2F)c(C)c1	none
COc1ccc2cc(/C=C3\SC(=S)NC3=O)c(N3CCOCC3)nc2c1	none (no result: ROMK primary)
COc1ccc(C(=O)/C(C#N)=N/Nc2cccc([N+](=O)[O-])c2)cc1	ROMK primary 7.6 (no result: SDO1 yeast rescue)
Nc1nc2c(nc(SCc3ccccc3Br)n2C2OC(CO)C(O)C2O)c(=O)[nH]1 (stereo not drawn)	none (no result: SDO1 yeast rescue)
CCN1CCCC1CNc1ncnc2c1[nH]c1ccc(Cl)cc12 (stereo not drawn)	Autophagy mod active
COc1cccc(/C=C2\N=C(C3CCCCC3)OC2=O)c1OC	none (no result: SDO1 yeast rescue, ROMK primary)
Cc1ccc(-n2c(SCC(=O)N/N=C/c3c(C)nn(-c4ccccc4)c3C)nc3ccccc3c2=O)cc1	Autophagy mod active (no result: ROMK primary)
NC(=O)[C@@H]1CC2(CC(c3cccc(NC(=O)[C@H]4CCC(=O)N4)c3)=NO2)CN1C(=O)COc1ccc(Cl)cc1 (stereo partly drawn)	none (no result: SDO1 yeast rescue, Autophagy mod, ABCG2 block, ROMK primary, ABCB1 block)
CCCNC(=O)NC(=O)COC(=O)CNS(=O)(=O)/C=C/c1ccccc1	none (no result: SDO1 yeast rescue)
O=C(NCc1cccs1)c1ccc(N2CCCCC2)nc1	Ins promoter up 3.4 (no result: ROMK primary)
Nc1c(C(=O)NCCN2CCOCC2)c2nc3ccccc3nc2n1-c1ccc2c(c1)OCO2	Autophagy mod active
O=C(Nc1ccc(N2CCCC2)c(Cl)c1)c1ccco1	none
CC(=O)c1ccc(-n2nncc2-c2ccc([N+](=O)[O-])cc2)cc1	none (no result: SDO1 yeast rescue)
Cc1cccc(C(=O)N=c2c(C#N)cc3c(=O)n4cccc(C)c4nc3n2Cc2ccco2)c1	Autophagy mod active
Cc1ccc(NC(=O)CCl)cc1S(=O)(=O)N1CCCCCC1	Autophagy mod active (no result: SDO1 yeast rescue)
CN(CC(=O)Nc1ccc(Cl)c(Cl)c1)Cc1nnc(-c2ccc(F)cc2)o1	none (no result: SDO1 yeast rescue)
Cc1cc(/C=C2/C(=O)NN(c3ccccc3)C2=O)c(C)n1-c1cccc(O)c1	none (no result: ROMK primary)
O=c1c2cccnc2[nH]c(=S)n1CCCN1CCN(c2ccccc2F)CC1	Autophagy mod active (no result: ROMK primary)
Cc1ccc(NC(=O)c2cc(NC(=O)c3ccco3)ccc2N2CCOCC2)cc1Cl	Autophagy mod active
COc1ccc(-n2c(C)cc(C(=O)CN3C(=O)c4ccccc4C3=O)c2C)cc1	none
Nc1c(C(=O)NCCN2CCOCC2)c2nc3ccccc3nc2n1CCc1ccccc1F	Autophagy mod active (no result: ROMK primary)
COc1ccc(OC)c(C2CC(=O)c3c([nH]c(C(=O)OC(C)C)c3C)C2)c1 (stereo not drawn)	Autophagy mod active (no result: ROMK primary)
CCOC(=O)c1nc(N2CCN(C(=O)OCC)CC2)c2c3c(sc2n1)CCCC3	Autophagy mod active
O=C1CC2c3ccccc3C1C1C(=O)N(Cc3ccccc3)C(=O)C21 (stereo not drawn)	none (no result: SDO1 yeast rescue)
O=C(CCCc1ccccc1)Nc1ccc2c(c1)OCCO2	none (no result: SDO1 yeast rescue)
CC1CCCC(C)N1/N=C/c1ccc(C(=O)O)cc1 (stereo not drawn)	none (no result: SDO1 yeast rescue, Autophagy mod, ABCG2 block, ROMK primary, ABCB1 block)
COc1ccc(-n2c(C)cc(C(=O)CCl)c2C)cc1	Autophagy mod active (no result: SDO1 yeast rescue)
Cc1cc2[nH]c3c(c[n+](C)c4ccccc34)c2cc1C	Ins promoter up inconclusive, Autophagy mod active (no result: SDO1 yeast rescue)
Cc1ccccc1-n1c(SCC(=O)NC(N)=O)nc2sc(-c3ccccc3)cc2c1=O	none
CC(C)CN1C(=O)/C(=C/c2cccs2)NC1=S	none (no result: Ins promoter up, ROMK primary)
O=C1NC(=S)S/C1=C/c1ccc(N2CCOCC2)o1	ROMK primary -3.3
CCc1ccc(C2C(C#N)=C(N)SC(N)=C2C#N)cc1	ROMK primary -4.2
